Assays:
Format in all cases: functional
Candida albicans [1] = assay: Antifungal activity against Candida albicans at a concentration of 1 mg/mL in MeOH
Procedure, shortened: (§1)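 Standard agar-well diffusion on Sabouraud agar bioassay plates, seeded with C. albicans strain IV or A. fumigatus strain AF-1. Read-out is the inhibition zone produced around the well. Zone appearance is scored as hazy, very hazy, hazy diffused or very hazy diffused, and judged against the zone of the parent mulundocandin.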

Aspergillus fumigatus [2] = assay: Antifungal activity against Aspergillus fumigatus at a concentration of 5 mg/mL in MeOH; Zone: hazy diffused; procedure, shortened: as §1
Aspergillus fumigatus [3] = assay: Antifungal activity against Aspergillus fumigatus at a concentration of 2 mg/mL in MeOH; Zone: very hazy; procedure, shortened: as §1
Candida albicans [4] = assay: Antifungal activity against Candida albicans at a concentration of 5 mg/mL in MeOH; procedure, shortened: as §1
Candida albicans [5] = assay: Antifungal activity against Candida albicans at an intraperitoneal dose of 20 mg/kg twice a day for 6 days in mice
Procedure, shortened: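 Swiss mice were infected with C. albicans and treated intraperitoneally at 20 mg/kg ×6, b.i.d. Kidneys were homogenized and the approximate CFU per gm kidney was counted. Comparator groups were the parent compound, fluconazole and untreated infected controls.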

Aspergillus fumigatus [6] = assay: Antifungal activity against Aspergillus fumigatus at a concentration of 2 mg/mL in MeOH; Zone: hazy diffused; procedure, shortened: as §1
Aspergillus fumigatus [7] = assay: Antifungal activity against Aspergillus fumigatus at a concentration of 1.1 mg/mL in MeOH; Zone: hazy diffused; procedure, shortened: as §1
Candida albicans [8] = assay: Antifungal activity against Candida albicans at a concentration of 1.1 mg/mL in MeOH; procedure, shortened: as §1
Aspergillus fumigatus [9] = assay: Antifungal activity against Aspergillus fumigatus at a concentration of 2 mg/mL in MeOH; Zone: very hazy diffused; procedure, shortened: as §1
Candida albicans [10] = assay: Antifungal activity against Candida albicans at an intraperitoneal dose of 20 mg/kg twice a day for 6 days in mice in experiment 2
Procedure, shortened: (§2)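 Swiss mice infected with C. albicans; compounds given intraperitoneally at 20 mg/kg, ×6, b.i.d. Kidneys homogenized and colony-forming units counted per gram of kidney (approximate). Untreated infected control group included; fluconazole at the same dose used as standard.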

Candida albicans [11] = assay: Antifungal activity against Candida albicans at an intraperitoneal dose of 20 mg/kg twice a day for 6 days in mice in experiment 1; procedure, shortened: as §2
Candida albicans [12] = assay: Antifungal activity against Candida albicans at a concentration of 0.1 mg/mL in MeOH; procedure, shortened: as §1
Aspergillus fumigatus [13] = assay: Antifungal activity against Aspergillus fumigatus at a concentration of 1 mg/mL in MeOH; Zone: hazy; procedure, shortened: as §1
Candida albicans [14] = assay: Antifungal activity against Candida albicans at a concentration of 1 mg/mL in MeOH; Zone: hazy; procedure, shortened: as §1
Aspergillus fumigatus [15] = assay: Antifungal activity against Aspergillus fumigatus at a concentration of 5 mg/mL in MeOH; Zone: hazy; procedure, shortened: as §1
Aspergillus fumigatus [16] = assay: Antifungal activity against Aspergillus fumigatus at a concentration of 2 mg/mL in MeOH; Zone: hazy; procedure, shortened: as §1
Candida albicans [17] = assay: Antifungal activity against Candida albicans at a concentration of 2 mg/mL in MeOH; Zone: hazy; procedure, shortened: as §1
Aspergillus fumigatus [18] = assay: Antifungal activity against Aspergillus fumigatus at a concentration of 2 mg/mL in MeOH; Zone: diffused; procedure, shortened: as §1
Aspergillus fumigatus [19] = assay: Antifungal activity against Aspergillus fumigatus at a concentration of 5 mg/mL in MeOH; Zone: very hazy diffused; procedure, shortened: as §1

Row | Compound | Zone size (Candida albicans [1]) [mm] | Zone size (Aspergillus fumigatus [2]) [mm] | Zone size (Candida albicans [4]) [mm] | Zone size (Aspergillus fumigatus [6]) [mm] | other results
1 | CCC(C)CCCCCCCCCCC(=O)N[C@@H]1C[C@@H](O)C(S(=O)(=O)CC(=O)OC)NC(=O)[C@@H]2[C@@H](O)[C@@H](C)CN2C(=O)C(CO)NC(=O)C([C@@H](O)[C@H](O)c2ccc(O)cc2)NC(=O)[C@@H]2C[C@@H](O)CN2C(=O)C(C(C)O)NC1=O (some centres undefined) | 20 | 29 | 26 | – | Zone size (Aspergillus fumigatus [3]): 24 mm
2 | CCC(C)CCCCCCCCCCC(=O)N[C@@H]1C[C@@H](O)C(O)NC(=O)[C@@H]2[C@@H](O)[C@@H](C)CN2C(=O)[C@H](CO)NC(=O)[C@H]([C@@H](O)Cc2ccc(O)cc2)NC(=O)[C@@H]2C[C@@H](O)CN2C(=O)[C@H]([C@@H](C)O)NC1=O (some centres undefined) | 30 | – | – | 30 | Approximate colony formation unit (Candida albicans [5]): 180000000 (g kidney)-1
3 | CCC(C)CCCCCCCCCCC(=O)N[C@@H]1C[C@@H](O)CNC(=O)[C@@H]2[C@@H](O)[C@@H](C)CN2C(=O)[C@H](CO)NC(=O)[C@H]([C@@H](O)C(O)c2ccc(O)cc2)NC(=O)[C@@H]2C[C@@H](O)CN2C(=O)[C@H]([C@@H](C)O)NC1=O (some centres undefined) | 25 | 25 | 29 | 23 | –
4 | CCC(C)CCCCCCCCCCC(=O)N[C@@H]1C[C@@H](O)[C@H](O)NC(=O)[C@@H]2[C@@H](O)[C@@H](C)CN2C(=O)[C@H](CO)NC(=O)[C@H]([C@@H](O)[C@H](O)c2ccc(O)cc2)NC(=O)[C@@H]2C[C@@H](O)CN2C(=O)[C@H]([C@@H](C)O)NC1=O (some centres undefined) | – | – | – | – | Zone size (Aspergillus fumigatus [7]): 29 mm; Zone size (Candida albicans [8]): 29 mm; Zone size (Aspergillus fumigatus [9]): 35 mm; Approximate colony formation unit (Candida albicans [10]): 12500000 (g kidney)-1; Approximate colony formation unit (Candida albicans [11]): 150000000 (g kidney)-1; Zone size (Candida albicans [12]): 24 mm
5 | CCC(C)CCCCCCCCCCC(=O)N[C@@H]1C[C@@H](O)CNC(=O)[C@@H]2[C@@H](O)[C@@H](C)CN2C(=O)[C@H](CO)NC(=O)[C@H]([C@@H](O)Cc2ccc(O)cc2)NC(=O)[C@@H]2C[C@@H](O)CN2C(=O)[C@H]([C@@H](C)O)NC1=O (some centres undefined) | – | 35 | 38 | 30 | Zone size (Aspergillus fumigatus [13]): 25 mm; Approximate colony formation unit (Candida albicans [5]): 7700000 (g kidney)-1; Zone size (Candida albicans [14]): 24 mm
6 | CCC(C)CCCCCCCCCCC(=O)N[C@@H]1C[C@H](O)C(C#N)NC(=O)[C@@H]2[C@@H](O)[C@@H](C)CN2C(=O)[C@H](CO)NC(=O)[C@H]([C@@H](O)[C@H](O)c2ccc(O)cc2)NC(=O)[C@@H]2C[C@@H](O)CN2C(=O)[C@H]([C@@H](C)O)NC1=O (some centres undefined) | 19 | 27 | 25 | 20 | –
7 | CCC(C)CCCCCCCCCCC(=O)N[C@@H]1C[C@@H](O)[C@H](OCc2ccccc2)NC(=O)[C@@H]2[C@@H](O)[C@@H](C)CN2C(=O)C(CO)NC(=O)C([C@@H](O)Cc2ccc(O)cc2)NC(=O)[C@@H]2C[C@@H](O)CN2C(=O)C(C(C)O)NC1=O (some centres undefined) | – | 18 | 17 | 15 | –
8 | CCC(C)CCCCCCCCCCC(=O)N[C@@H]1C[C@@H](O)C(OCc2ccccc2)NC(=O)[C@@H]2[C@@H](O)[C@@H](C)CN2C(=O)C(CO)NC(=O)C([C@@H](O)[C@H](O)c2ccc(O)cc2)NC(=O)[C@@H]2C[C@@H](O)CN2C(=O)C(C(C)O)NC1=O (some centres undefined) | – | – | 16 | – | Zone size (Aspergillus fumigatus [15]): 26 mm; Zone size (Aspergillus fumigatus [16]): 24 mm
9 | CCC(C)CCCCCCCCCCC(=O)N[C@@H]1C[C@@H](O)C(c2ccc(OC)c(OC)c2)NC(=O)[C@@H]2[C@@H](O)[C@@H](C)CN2C(=O)C(CO)NC(=O)C([C@@H](O)[C@H](O)c2ccc(O)cc2)NC(=O)[C@@H]2C[C@@H](O)CN2C(=O)C(C(C)O)NC1=O (some centres undefined) | 24 | 32 | 29 | 30 | –
10 | CCC(C)CCCCCCCCCCC(=O)N[C@@H]1C[C@@H](O)C(OC)NC(=O)[C@@H]2[C@@H](O)[C@@H](C)CN2C(=O)C(CO)NC(=O)C([C@@H](O)[C@H](O)c2ccc(O)cc2)NC(=O)[C@@H]2C[C@@H](O)CN2C(=O)C(C(C)O)NC1=O (some centres undefined) | 25 | – | 27 | – | Zone size (Candida albicans [17]): 26 mm; Zone size (Aspergillus fumigatus [18]): 37 mm; Zone size (Aspergillus fumigatus [16]): 24 mm; Zone size (Aspergillus fumigatus [19]): 35 mm
11 | CCC(C)CCCCCCCCCCC(=O)N[C@@H]1C[C@@H](O)C(CN)NC(=O)[C@@H]2[C@@H](O)[C@@H](C)CN2C(=O)C(CO)NC(=O)C([C@@H](O)[C@H](O)c2ccc(O)cc2)NC(=O)[C@@H]2C[C@@H](O)CN2C(=O)C(C(C)O)NC1=O (some centres undefined) | 22 | 25 | 25 | 23 | –
12 | OC(Cn1cncn1)(Cn1cncn1)c1ccc(F)cc1F [FLUCONAZOLE] | – | – | – | – | Approximate colony formation unit (Candida albicans [10]): 10000 (g kidney)-1; Approximate colony formation unit (Candida albicans [11]): 380000 (g kidney)-1

From ChEMBL document CHEMBL1147582, “Approaches towards the stabilization of hemiaminal function at ornithine unit of mulundocandin” (2004)
